From article PMC5203969 (Clinical cancer research : an official journal of the …, 2016)
Where two headings read alike, the source gives them in different places.

Columns and labels:
[1] = system: NTRK1 autophosphorylation in CUTO-3 cells (MPRIP-NTRK1); test: Western blot of NTRK1 autophosphorylation in CUTO-3 cells; assay type: cell-based, human; settings: 6 hours, dovitinib at 1000 nM
Procedure, shortened: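 CUTO-3 cells (MPRIP-NTRK1, patient-derived) were treated with inhibitor for 6 hours. They were lysed for 30 min in 0.1% Triton X-100 plus protease inhibitor. Lysates were run on 4–12% Bis-Tris gels and transferred to PVDF. Membranes were blocked in 5% milk, then probed with primary antibody at 1:1,000 and secondary at 1:5,000.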

[2] = system: NTRK1 autophosphorylation in NIH-3T3 cells transformed with FLAG-tagged CD74-NTRK1; assay type: cell-based; settings: 6 hours, western blot
CUTO-3 cells = test: Proliferation of CUTO-3 tumor cells; assay type: cell-based, human
Parental Ba/F3 cells = test: Proliferation of parental Ba/F3 cells grown in the presence of IL-3; assay type: cell-based, murine; settings: read-out: IC50 Parental Ba/F3
Procedure, shortened: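 Parental Ba/F3 cells are immortalized murine bone-marrow pro-B cells. They were incubated with test compound for 72 hours, and viability was measured by CellTiter Glo. Final DMSO was under 0.5%.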

F589V CD74-NTRK1 = assay type: cell-based; settings: 293 cells transiently transfected with wild-type and F589V CD74-NTRK1
[3] = system: ROS1 autophosphorylation and ERK in CD74-ROS1 wild-type transformed Ba/F3 cells; test: Western blot of ROS1; assay type: cell-based, murine
HCC78 NSCLC cell line = test: Proliferation of HCC78 NSCLC cell line; assay type: cell-based, human
Procedure, shortened: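 HCC-78 cells were obtained from ATCC (STR-authenticated) and passaged under 6 months. Cells were exposed to test compound for 72 hours, and viability was read by CellTiter Glo luminescence.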

ROS1-rearranged NSCLC = settings: phase II; cited from earlier work
[4] = observed in clinical trials; cited from earlier work
[5] = molecular target: Ba/F3 cells transformed with CD74-ROS1 (wild-type) (Homo sapiens, UniProt P04233+P08922); test: Proliferation of Ba/F3 cells transformed with CD74-ROS1 wild-type; assay type: cell-based, murine; settings: peak plasma level obtained through FDA-approved oral dosing
medullary thyroid cancer = settings: cited from earlier work
[6] = system: ROS1 autophosphorylation and ERK in CD74-ROS1 L2026M transformed Ba/F3 cells; test: Western blot of ROS1; assay type: cell-based, murine
[7] = system: ROS1 autophosphorylation and ERK in CD74-ROS1 G2032R transformed Ba/F3 cells; test: Western blot of ROS1; assay type: cell-based, murine
prostate cancer = settings: cited from earlier work
[8] = system: ROS1-rearranged metastatic lung adenocarcinoma; test: Treatment of one patient with ROS1-rearranged metastatic lung adenocarcinoma
RET-rearranged NSCLC = settings: of 3 patients with RET-rearranged NSCLC; cited from earlier work
[9] = Homo sapiens, CUTO-3, read-out: IC50 inhibition of CUTO-3 cells, proliferation
[10] = read-out: IC50 inhibition of CUTO-3 cells, proliferation
[11] = Homo sapiens, HCC78, read-out: IC50 inhibition of the HCC78 NSCLC cell line

Sequence of Ba/F3 cells transformed with CD74-ROS1 (wild-type) (P08922 1883-2347 limits assumed, one chain of several): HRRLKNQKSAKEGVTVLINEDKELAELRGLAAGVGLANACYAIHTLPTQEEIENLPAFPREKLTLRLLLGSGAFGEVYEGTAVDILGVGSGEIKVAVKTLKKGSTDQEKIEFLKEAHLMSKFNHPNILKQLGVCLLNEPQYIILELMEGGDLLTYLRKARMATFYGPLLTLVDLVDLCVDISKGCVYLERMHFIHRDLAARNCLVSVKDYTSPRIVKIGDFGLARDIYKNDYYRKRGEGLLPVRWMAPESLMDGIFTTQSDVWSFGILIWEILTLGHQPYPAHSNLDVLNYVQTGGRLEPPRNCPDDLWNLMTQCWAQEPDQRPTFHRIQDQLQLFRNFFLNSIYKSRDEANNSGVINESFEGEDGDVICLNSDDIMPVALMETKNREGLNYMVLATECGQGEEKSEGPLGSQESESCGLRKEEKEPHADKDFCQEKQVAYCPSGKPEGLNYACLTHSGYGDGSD

C[C@]12O[C@H](C[C@]1(O)CO)n1c3ccccc3c3c4c(c5c6ccccc6n2c5c31)CNC4=O [lestaurtinib, Lestaurtinib]
inhibition of NTRK1 autophosphorylation [1]: inhibited NTRK1 autophosphorylation | inhibition of NTRK1 autophosphorylation [2]: inhibit NTRK1 autophosphorylation | IC50 (CUTO-3 cells; [9]): 3.5 nM | IC50 (CUTO-3 cells; [10]): 3 nM | IC50 (Parental Ba/F3 cells; Mus musculus, BaF3, 72 h): 3400 nM | effect of F589V mutation on inhibition of NTRK1 autophosphorylation (F589V CD74-NTRK1): did not affect inhibition of NTRK1 autophosphorylation

C[C@@H](Oc1cc(-c2cnn(C3CCNCC3)c2)cnc1N)c1c(Cl)ccc(F)c1Cl [Crizotinib, crizotinib]
phosphorylation of ROS1 and ERK [3]: inhibits the phosphorylation of ROS1 and ERK | IC50 (CUTO-3 cells; Homo sapiens, CUTO-3, read-out: IC50 inhibition of CUTO-3 cells): 462 nM | IC50 (HCC78 NSCLC cell line; [11]): 1600 nM | progression-free survival (ROS1-rearranged NSCLC): 19.2 month | response rate (ROS1-rearranged NSCLC): 72%

CN1CCN(c2ccc3nc(-c4c(N)c5c(F)cccc5[nH]c4=O)[nH]c3c2)CC1 [dovitinib, Dovitinib]
inhibition of NTRK1 autophosphorylation [1]: partial inhibition | inhibition of NTRK1 autophosphorylation [2]: weaker than would be suggested by its IC50 value | peak plasma level with oral dosing [4]: 568 nM | IC50 (CUTO-3 cells; [9]): 170 nM | IC50 (Parental Ba/F3 cells; Mus musculus, BaF3, 72 h): 4200 nM

COc1cc2nccc(Oc3ccc(NC(=O)C4(C(=O)Nc5ccc(F)cc5)CC4)cc3)c2cc1OC [Cabozantinib, cabozantinib]
phosphorylation of ROS1 and ERK [3]: a decrease is seen in the phosphorylation of ROS1 and ERK | fold by which inhibitory concentrations are below the peak plasma level [5]: ~ 50 fold | patients with dose-reductions (medullary thyroid cancer; medullary thyroid cancer study): 79% | progression-free survival (medullary thyroid cancer; medullary thyroid cancer, vs. 4 months placebo): 11.2 months | patients with doses held (medullary thyroid cancer; medullary thyroid cancer): 65% | patients with discontinuation due to adverse events (medullary thyroid cancer; phase III thyroid cancer study): 16% | phosphorylation of ROS1 and ERK [6]: a decrease is seen in the phosphorylation of ROS1 and ERK | phosphorylation of ROS1 and ERK [7]: a decrease is seen in the phosphorylation of ROS1 and ERK | discontinuation rate (prostate cancer; 40 mg group): 18% | rate of dose reduction (prostate cancer; 40 mg group): 31% | discontinuation rate (prostate cancer; 100 mg group): 25% | rate of dose reduction (prostate cancer; 100 mg group): 84% | IC50 (HCC78 NSCLC cell line; [11]): 1360 nM | right lower lobe lesion size on CT ([8]; 4 weeks after initiation of cabozantinib, from 1.7 cm): 1.4 cm | fatigue ([8]; single patient, after approximately 3 weeks on treatment): grade II | palmar-plantar erythrodysesthesia ([8]; single patient, after approximately 3 weeks on treatment, 140 to 80 mg daily): grade III | patients with a partial response (RET-rearranged NSCLC): 2 patients | patients with stable disease (RET-rearranged NSCLC): 1 patient

COc1cc(N2CCC(N3CCN(C)CC3)CC2)ccc1Nc1ncc(Cl)c(Nc2ccccc2P(C)(C)=O)n1 [Brigatinib, brigatinib]
phosphorylation of ROS1 and ERK [3]: inhibits the phosphorylation of ROS1 and ERK | phosphorylation of ROS1 and ERK [6]: inhibits the phosphorylation of ROS1 and ERK | phosphorylation of ROS1 and ERK [7]: less activity seen | IC50 (HCC78 NSCLC cell line; [11]): 2200 nM

C[C@H]1Oc2cc(cnc2N)-c2c(nn(C)c2C#N)CN(C)C(=O)c2ccc(F)cc21 [PF-06463922]
phosphorylation of ROS1 and ERK [3]: inhibited wild-type and L2026M mutant ROS1 autophosphorylation and ERK activation | phosphorylation of ROS1 and ERK [6]: inhibited wild-type and L2026M mutant ROS1 autophosphorylation and ERK activation | phosphorylation of ROS1 and ERK [7]: little effect on signaling | IC50 (HCC78 NSCLC cell line; read-out: IC50 inhibition of the HCC78 NSCLC cell line, proliferation): > 10000 nM

Cc1cc(Nc2ncc(Cl)c(Nc3ccccc3S(=O)(=O)C(C)C)n2)c(OC(C)C)cc1C1CCNCC1 [Ceritinib]
IC50 (HCC78 NSCLC cell line; [11]): 530 nM

COc1cc2c(Oc3ccc(NC(=O)C4(C(=O)Nc5ccc(F)cc5)CC4)cc3F)ccnc2cc1OCCCN1CCOCC1 [Foretinib, foretinib]
phosphorylation of ROS1 and ERK [3]: a decrease is seen in the phosphorylation of ROS1 and ERK | phosphorylation of ROS1 and ERK [6]: a decrease is seen in the phosphorylation of ROS1 and ERK | phosphorylation of ROS1 and ERK [7]: a decrease is seen in the phosphorylation of ROS1 and ERK | IC50 (HCC78 NSCLC cell line; [11]): 460 nM

CCc1cc2c(cc1N1CCC(N3CCOCC3)CC1)C(C)(C)c1[nH]c3cc(C#N)ccc3c1C2=O [Alectinib]
IC50 (HCC78 NSCLC cell line; [11]): 750 nM

Cc1cc(N2CCOCC2)cc2[nH]c(-c3c(NC[C@@H](O)c4cccc(Cl)c4)cc[nH]c3=O)nc12 [BMS-536924]
inhibition of NTRK1 autophosphorylation [1]: inhibited NTRK1 autophosphorylation | inhibition of NTRK1 autophosphorylation [2]: inhibit NTRK1 autophosphorylation | IC50 (CUTO-3 cells; [10]): 34 nM | IC50 (Parental Ba/F3 cells; parental Ba/F3 cells, 72 hours): 2750 nM | effect of F589V mutation on inhibition of NTRK1 autophosphorylation (F589V CD74-NTRK1): did not affect inhibition of NTRK1 autophosphorylation

CN1CCN(c2ccc(C(=O)Nc3n[nH]c4ccc(Cc5cc(F)cc(F)c5)cc34)c(NC3CCOCC3)c2)CC1 [Entrectinib, entrectinib]
phosphorylation of ROS1 and ERK [3]: only effective at blocking activity of wild-type ROS1 signaling | phosphorylation of ROS1 and ERK [6]: only effective at blocking activity of wild-type ROS1 signaling | phosphorylation of ROS1 and ERK [7]: only effective at blocking activity of wild-type ROS1 signaling | IC50 (HCC78 NSCLC cell line; [11]): 450 nM
